These results are taken from ChEMBL document CHEMBL1121782, “New monofunctional reagents for DNA as possible agents for the photochemotherapy of psoriasis: derivatives of 4,5'-dimethylangelicin” (J Med Chem, 1981).

Converted amounts (≈) assume the structure as drawn.

A short description of series [1]: Specific radioactivity of the compound. The format is ADME.
The species named for series [2] is Mus musculus. Nature of the series: compound was evaluated for its ability to inhibit DNA synthesis in Ehrlich ascites tumor cells by irradiation (365 nM). The format is functional. In a few lines:
(§1)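 Ehrlich ascites tumor cells in Hank's solution (2 × 10^7 cells/mL) irradiated on ice with 1.9 × 10^-5 M compound, Philips HPW 125 lamp at 20 cm (2.02 × 10^16 quanta/s incident). 2 × 10^6 cells then pulsed 15 min at 37 °C with 1 μCi [3H]thymidine (DNA) or [3H]uridine (RNA). Acid-insoluble counts taken as % of untreated cells. D50 is the UV-A dose giving 50% inhibition. Each dose run at least in duplicate.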

A short description of series [3]: Water solubility of the compound. The format is ADME. Conditions: for S: buffer; for solubility: water, read-out: S.
Series [4] is filed under the species Mus musculus. Nature of the series: Compound was evaluated for its ability to inhibit RNA synthesis in Ehrlich ascites tumor cells by irradiation (365 nM),. The format is functional. In a few lines: as §1
Another series relates to Nucleic Acid. Briefly: The compound was tested for its ability to bind to calf thymus DNA. The note with it: Bos taurus. The format is nucleic-acid assay. The gist of the method: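 Calf thymus DNA (hypochromicity over 40%) in water with 1.5 × 10-2 M NaCl and 1 × 10^-3 M EDTA, no irradiation. Ground-state binding by equilibrium dialysis or fluorimetric titration. r (ligand bound per nucleotide) and c (free ligand, mol/L) plotted per Scatchard. Intrinsic constant K and site size n fitted iteratively to McGhee–von Hippel by least squares until both changed by less than 1%.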

For series [5], the species on record is Mus musculus. Briefly: Compound was evaluated for its ability to inhibit DNA synthesis in Ehrlich ascites tumor cells by irradiation (365 nM). The format is functional. In a few lines: (§2)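 Ehrlich ascites tumour cells in Hank's solution (2 × 10^7 cells/mL) irradiated on ice with UV-A (Philips HPW 125, 20 cm; 2.02 × 10^16 quanta/s on whole sample) with 1.9 × 10^-5 M compound. Then 2 × 10^6 cells incubated 15 min at 37 °C with 1 μCi [3H]thymidine (DNA) or [3H]uridine (RNA). TCA-insoluble counts as % of untreated; D50 = UV dose giving 50% inhibition; doses ≥duplicate.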

For series [6], the species on record is Mus musculus. Nature of the series: Compound was evaluated for its ability to inhibit RNA synthesis in Ehrlich ascites tumor cells by irradiation (365 nM). The format is functional. The gist of the method: as §2

Take `Cc1cc2c(ccc3c(C)cc(=O)oc32)o1`: in series [1], the Specific radioactivity was determined as 5.11 Ci/M. For the same molecule, the D50 in the series listed under Mus musculus [2] is reported as 10.8 quanta*10e-18. Further, in series [3], the S was 3.7e-05 M l-1 and the solubility was determined as 8 µg/mL (≈ 37.3 µM). This molecule also came in with a D50 in the series filed under Mus musculus [4] of 13.5 quanta*10e-18. In addition, in the series on Nucleic Acid, the K came out at 1400.

Take `O=c1ccc2ccc3occc3c2o1` [ANGELICIN]: the Specific radioactivity in series [1] came to 1.59 Ci/M. For the same molecule, the D50 in the series filed under Mus musculus [5] came to 25 quanta*10e-18; in the series filed under Mus musculus [6], 23.3 quanta*10e-18.

Consider `COCc1c(C)oc2ccc3c(C)cc(=O)oc3c12`, for which the Specific radioactivity in series [1] is on record as 0.21 Ci/M. Further, the D50 in the series filed under Mus musculus [2] came to 22.7 quanta*10e-18; in the series listed under Mus musculus [4] it was 13.8 quanta*10e-18. Further, the S in series [3] was 0.000056 M l-1. The solubility in series [3] worked out at 15.3 µg/mL (≈ 59.2 µM). Besides, the K in the series with Nucleic Acid worked out at 700.

On to `Cc1oc2ccc3c(C)cc(=O)oc3c2c1CN.Cl`, for which the Specific radioactivity in series [1] is 0.13 Ci/M. The molecule further returned a D50 in the series filed under Mus musculus [2] of 100 quanta*10e-18. In series [3], the S was greater than 0.004 M l-1 and the solubility is greater than 1000 µg/mL. This molecule came in with a D50 in the series listed under Mus musculus [4] of 100 quanta*10e-18. The molecule also returned a K in the series on Nucleic Acid of 16300.

`Cc1oc2ccc3c(C)cc(=O)oc3c2c1CO`: in series [1], the Specific radioactivity amounted to 0.13 Ci/M. Moreover, the D50 in the series filed under Mus musculus [2] came to 9.2 quanta*10e-18. Moreover, in series [3], the S is 0.00007 M l-1 and the solubility came to 17.1 µg/mL (≈ 70 µM). In the series filed under Mus musculus [4], the D50 was found to be 13.8 quanta*10e-18. In addition, the K in the series on Nucleic Acid is 1250.
